Results taken from ChEMBL document CHEMBL4052595, “Application of Residual Dipolar Couplings and Selective Quantitative NOE to Establish the Structures of Tetranortriterpenoids from Xylocarpus rumphii” (J Nat Prod, 2017).
The source made the active and inactive calls.

Assays:
Type in all cases: functional, cell-based
SF-295 = assay: Growth inhibition of human SF295 cells at 10^-5 M incubated for 48 hrs by sulforhodamine B assay
How it was run: (§1)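 Run in the NCI59 one-dose cell-line screen, with each compound tested at a single concentration of 1 × 10−5 M.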

OVCAR-4 = assay: Growth inhibition of human OVCAR4 cells at 10^-5 M incubated for 48 hrs by sulforhodamine B assay; how it was run: as §1
NCI-H226 = assay: Growth inhibition of human NCI-H226 cells at 10^-5 M incubated for 48 hrs by sulforhodamine B assay; how it was run: as §1
RXF 393 = assay: Growth inhibition of human RXF393 cells at 10^-5 M incubated for 48 hrs by sulforhodamine B assay; how it was run: as §1
KM12 = assay: Growth inhibition of human KM12 cells at 10^-5 M incubated for 48 hrs by sulforhodamine B assay; how it was run: as §1
MOLT-4 = assay: Growth inhibition of human MOLT4 cells at 10^-5 M incubated for 48 hrs by sulforhodamine B assay; how it was run: as §1
CCRF-CEM = assay: Growth inhibition of human CCRF-CEM cells at 10^-5 M incubated for 48 hrs by sulforhodamine B assay; how it was run: as §1
SN12C = assay: Growth inhibition of human SN12C cells at 10^-5 M incubated for 48 hrs by sulforhodamine B assay; how it was run: as §1
SK-MEL-5 = assay: Growth inhibition of human SK-MEL-5 cells at 10^-5 M incubated for 48 hrs by sulforhodamine B assay; how it was run: as §1
PC-3 = assay: Growth inhibition of human PC3 cells at 10^-5 M incubated for 48 hrs by sulforhodamine B assay; how it was run: as §1
COLO 205 = assay: Growth inhibition of human COLO205 cells at 10^-5 M incubated for 48 hrs by sulforhodamine B assay; how it was run: as §1
MDA-MB-231 = assay: Growth inhibition of human MDA-MB-231 cells at 10^-5 M incubated for 48 hrs by sulforhodamine B assay; how it was run: as §1
NCI-H23 = assay: Growth inhibition of human NCI-H23 cells at 10^-5 M incubated for 48 hrs by sulforhodamine B assay; how it was run: as §1
LOX IMVI = assay: Growth inhibition of human LOXIMVI cells at 10^-5 M incubated for 48 hrs by sulforhodamine B assay; how it was run: as §1
TK-10 = assay: Growth inhibition of human TK10 cells at 10^-5 M incubated for 48 hrs by sulforhodamine B assay
How it was run: (§2)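 Tested at a single concentration of 1 × 10−5 M as part of the NCI59 cell-line one-dose screen.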

RPMI-8226 = assay: Growth inhibition of human RPMI8226 cells at 10^-5 M incubated for 48 hrs by sulforhodamine B assay; how it was run: as §1
HCT-116 = assay: Growth inhibition of human HCT116 cells at 10^-5 M incubated for 48 hrs by sulforhodamine B assay; how it was run: as §1
HCT-15 = assay: Growth inhibition of human HCT15 cells at 10^-5 M incubated for 48 hrs by sulforhodamine B assay; how it was run: as §1
SK-MEL-28 = assay: Growth inhibition of human SK-MEL-28 cells at 10^-5 M incubated for 48 hrs by sulforhodamine B assay; how it was run: as §1
IGROV-1 = assay: Growth inhibition of human IGROV1 cells at 10^-5 M incubated for 48 hrs by sulforhodamine B assay; how it was run: as §1
NCI-H322M = assay: Growth inhibition of human NCI-H322M cells at 10^-5 M incubated for 48 hrs by sulforhodamine B assay; how it was run: as §1
SF-268 = assay: Growth inhibition of human SF268 cells at 10^-5 M incubated for 48 hrs by sulforhodamine B assay; how it was run: as §1
UO-31 = assay: Growth inhibition of human UO31 cells at 10^-5 M incubated for 48 hrs by sulforhodamine B assay; how it was run: as §2
K562 = assay: Growth inhibition of human K562 cells at 10^-5 M incubated for 48 hrs by sulforhodamine B assay; how it was run: as §1
OVCAR-8 = assay: Growth inhibition of human OVCAR8 cells at 10^-5 M incubated for 48 hrs by sulforhodamine B assay; how it was run: as §1
SR = assay: Growth inhibition of human SR cells at 10^-5 M incubated for 48 hrs by sulforhodamine B assay; how it was run: as §1
Hs-578T = assay: Growth inhibition of human Hs 578T cells at 10^-5 M incubated for 48 hrs by sulforhodamine B assay; how it was run: as §1
786-0 = assay: Growth inhibition of human 786-0 cells at 10^-5 M incubated for 48 hrs by sulforhodamine B assay; how it was run: as §1
OVCAR-3 = assay: Growth inhibition of human OVCAR3 cells at 10^-5 M incubated for 48 hrs by sulforhodamine B assay; how it was run: as §1
NCI-H522 = assay: Growth inhibition of human NCI-H522 cells at 10^-5 M incubated for 48 hrs by sulforhodamine B assay; how it was run: as §1
SNB-19 = assay: Growth inhibition of human SNB19 cells at 10^-5 M incubated for 48 hrs by sulforhodamine B assay; how it was run: as §1
T47D = assay: Growth inhibition of human T47D cells at 10^-5 M incubated for 48 hrs by sulforhodamine B assay; how it was run: as §2
NCI-H460 = assay: Growth inhibition of human NCI-H460 cells at 10^-5 M incubated for 48 hrs by sulforhodamine B assay; how it was run: as §1
MDA-MB-435 = assay: Growth inhibition of human MDA-MB-435 cells at 10^-5 M incubated for 48 hrs by sulforhodamine B assay; how it was run: as §1
BT-549 = assay: Growth inhibition of human BT549 cells at 10^-5 M incubated for 48 hrs by sulforhodamine B assay; how it was run: as §1
UACC-62 = assay: Growth inhibition of human UACC62 cells at 10^-5 M incubated for 48 hrs by sulforhodamine B assay; how it was run: as §2
SF-539 = assay: Growth inhibition of human SF539 cells at 10^-5 M incubated for 48 hrs by sulforhodamine B assay; how it was run: as §1
A549 = assay: Growth inhibition of human A549/ATCC cells at 10^-5 M incubated for 48 hrs by sulforhodamine B assay; how it was run: as §1
HT-29 = assay: Growth inhibition of human HT-29 cells at 10^-5 M incubated for 48 hrs by sulforhodamine B assay; how it was run: as §1
SK-MEL-2 = assay: Growth inhibition of human SK-MEL-2 cells at 10^-5 M incubated for 48 hrs by sulforhodamine B assay; how it was run: as §1
EKVX = assay: Growth inhibition of human EKVX cells at 10^-5 M incubated for 48 hrs by sulforhodamine B assay; how it was run: as §1
UACC-257 = assay: Growth inhibition of human UACC257 cells at 10^-5 M incubated for 48 hrs by sulforhodamine B assay; how it was run: as §2
CAKI-1 = assay: Growth inhibition of human Caki1 cells at 10^-5 M incubated for 48 hrs by sulforhodamine B assay; how it was run: as §1
SNB-75 = assay: Growth inhibition of human SNB75 cells at 10^-5 M incubated for 48 hrs by sulforhodamine B assay; how it was run: as §1
NCI/ADR-RES = assay: Growth inhibition of human NCI/ADR-RES cells at 10^-5 M incubated for 48 hrs by sulforhodamine B assay; how it was run: as §1
HL-60(TB) = assay: Growth inhibition of human HL-60(TB) cells at 10^-5 M incubated for 48 hrs by sulforhodamine B assay
How it was run: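 Run in the NCI59 cell-line one-dose screen, with each compound tested at a single concentration of 1 × 10−5 M.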

U-251 = assay: Growth inhibition of human U251 cells at 10^-5 M incubated for 48 hrs by sulforhodamine B assay; how it was run: as §2
MCF7 = assay: Growth inhibition of human MCF7 cells at 10^-5 M incubated for 48 hrs by sulforhodamine B assay; how it was run: as §1
HOP-92 = assay: Growth inhibition of human HOP92 cells at 10^-5 M incubated for 48 hrs by sulforhodamine B assay; how it was run: as §1
HOP-62 = assay: Growth inhibition of human HOP62 cells at 10^-5 M incubated for 48 hrs by sulforhodamine B assay; how it was run: as §1
HCC 2998 = assay: Growth inhibition of human HCC2998 cells at 10^-5 M incubated for 48 hrs by sulforhodamine B assay; how it was run: as §1
SK-OV-3 = assay: Growth inhibition of human SKOV3 cells at 10^-5 M incubated for 48 hrs by sulforhodamine B assay; how it was run: as §1
ACHN = assay: Growth inhibition of human ACHN cells at 10^-5 M incubated for 48 hrs by sulforhodamine B assay; how it was run: as §1
A498 = assay: Growth inhibition of human A498 cells at 10^-5 M incubated for 48 hrs by sulforhodamine B assay; how it was run: as §1
SW-620 = assay: Growth inhibition of human SW620 cells at 10^-5 M incubated for 48 hrs by sulforhodamine B assay; how it was run: as §2
DU-145 = assay: Growth inhibition of human DU145 cells at 10^-5 M incubated for 48 hrs by sulforhodamine B assay; how it was run: as §1
M14 = assay: Growth inhibition of human M14 cells at 10^-5 M incubated for 48 hrs by sulforhodamine B assay; how it was run: as §1
OVCAR-5 = assay: Growth inhibition of human OVCAR5 cells at 10^-5 M incubated for 48 hrs by sulforhodamine B assay; how it was run: as §1

Measured: growth inhibition (GI)

CC[C@H](C)C(=O)O[C@@H]1[C@@H]2[C@@H](OC(=O)C(C)C)[C@@]34O[C@]2(O)[C@@](C)([C@@H](CC(=O)OC)C1(C)C)[C@H]3CC[C@]1(C)C4=CC(=O)O[C@H]1c1ccoc1
inactive: all assays above

COC(=O)C[C@H]1[C@@]2(C)C[C@@]34O[C@@]5(C)O[C@]6([C@@H]7CC(=O)O[C@@H](c8ccoc8)[C@]7(C)CC[C@]6(O5)[C@@]13C)[C@@H](OC(C)=O)[C@@]4(OC(C)=O)[C@H]2OC(C)=O
inactive: all assays above
